Screens as filed in PubChem.
Apaf-1 inh: inhibitors of human Apaf-1 apoptosome | 330,000 tested, 0.71% active | inhibition, % at 20 µM | AID 489030 | O14727 | reconstituted apoptosome caspase-3 activity, DEVD-Rh110 fluorescence; active = inhibition of at least 40% at 20 µM
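Material: biochemical Apaf-1 apoptosome reconstitution. Medium: Hepes buffer, pH 7.5. Also added: cytochrome c activation, bis-DEVD rhodamine 110 substrate. Timing: 30 min compound preincubation, 50 min activation, room temperature. Measured by: rhodamine 110 fluorescence at Ex 480/Em 540 nm.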
SENP8 block-1: inhibitors of human SENP8 protease. inhibition, % at 10 µM. purified SENP8, Z-RLRGG-aminoluciferin cleavage, luminescence. 330,000 tested, 1.2% active. Q96LD8. AID 2540; in the data active = inhibition above about 50%
SENP8 block-2: blocks human SENP8 cleavage of Nedd8 substrate; Q96LD8; recombinant SENP8, Nedd8 substrate fluorescence; 360,000 tested, 0.64% active; AID 602440; inhibition, % at 20 µM; in the data active = inhibition mostly above about 40%, no sharp cut-off; inactive = mostly below about 27%
SENP6 inh: SENP6 protease inhibition; Recombinant SENP6 catalytic domain, aminoluciferin luminescence; inhibition, % at 10 µM; 330,000 tested, 1.8% active; AID 2599;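 active = inhibition above about 50% at the single tested dose, limit read from the data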
Target sequence (Q9GZR1 628-1112 limits assumed): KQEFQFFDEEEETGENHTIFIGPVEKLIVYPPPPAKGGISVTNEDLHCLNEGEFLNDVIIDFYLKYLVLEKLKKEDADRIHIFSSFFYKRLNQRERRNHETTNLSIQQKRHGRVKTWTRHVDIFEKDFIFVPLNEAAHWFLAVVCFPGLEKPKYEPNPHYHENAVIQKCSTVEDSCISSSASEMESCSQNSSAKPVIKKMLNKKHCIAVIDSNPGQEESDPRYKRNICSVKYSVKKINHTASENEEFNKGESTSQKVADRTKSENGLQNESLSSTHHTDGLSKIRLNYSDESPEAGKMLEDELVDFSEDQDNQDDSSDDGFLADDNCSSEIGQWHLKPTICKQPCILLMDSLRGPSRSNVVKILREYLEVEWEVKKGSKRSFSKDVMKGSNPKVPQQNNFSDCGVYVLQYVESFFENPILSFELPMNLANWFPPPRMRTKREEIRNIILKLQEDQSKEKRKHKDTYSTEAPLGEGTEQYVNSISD
UBC13 inh: blocks human UBC13 polyubiquitin chain formation | 330,000 tested, 0.47% active | inhibition, % at 20 µM | TR-FRET | AID 485273 | P61088; in the data active = inhibition above about 45%, passing the limit was not always enough
Target sequence (P61088 whole entry, looked up): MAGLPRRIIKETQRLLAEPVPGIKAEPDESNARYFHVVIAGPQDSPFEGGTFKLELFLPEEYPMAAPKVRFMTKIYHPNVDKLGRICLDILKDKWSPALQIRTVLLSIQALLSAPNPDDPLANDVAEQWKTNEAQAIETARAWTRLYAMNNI
SENP7 inh: blocks the human protease SENP7; Q9BQF6; recombinant SENP7, Z-RLRGG-aminoluciferin luminescence, 40 min; inhibition, % at 5 µM; 330,000 tested, 1.5% active; AID 434973;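 active = inhibition above about 50% at the single test dose, limit read from the data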
Casp3 counter: counter-screen for UBC13 inhibitors: human caspase-3 inhibition; shares compounds with UBC13 inh; Recombinant caspase-3, Caspase-Glo 3/7 luminescence, 60 min; inhibition, % at 20 µM; 1,400 tested, 4% active; AID 488856;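 active = mean inhibition across replicates above about 26%, limit read from the data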
UBC13 confirm: confirmation of human UBC13 polyubiquitin inhibitors; shares compounds with UBC13 inh; UBC13 polyubiquitination, TR-FRET, biochemical; inhibition, % at 10 µM; 1,400 tested, 68% active; AID 488859; in the data active = inhibition above about 45%
Apaf-1 inh conf: confirmation of Apaf-1 inhibitors. shares compounds with Apaf-1 inh. reconstituted apoptosome, caspase-3 DEVD-Rh110 fluorescence. inhibition, % at 20 µM. 1,800 tested, 25% active. AID 504614;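 active = mean inhibition of at least 40% at 20 µM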
Rh110 interf inh: Rh110 signal interference in Apaf-1 inhibitor counter-screen; shares compounds with Apaf-1 inh; Rh110 fluorescence interference, quenched caspase reaction; activation (fluorescence interference), % at 20 µM; 1,800 tested, under 10 active;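 active = signal rise of 40% or more at 20 µM, treated as a fluorescence artifact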
Numbers stand for hits. Most compounds without a hit are left out; they make up all but 3% or so of the library.

How did CCCCCc1cc(=O)oc2c(C(CCN3CCCC3)c3ccc(N(C)C)cc3)c(OC)cc(OC)c12 (centres undefined) do in these assays?
Apaf-1 inh: 45.2; SENP8 block-1: inactive; SENP8 block-2: inactive; SENP6 inh: inactive; UBC13 inh: 81.7; SENP7 inh: inactive; Casp3 counter: inactive; UBC13 confirm: inactive; Apaf-1 inh conf: inactive; Rh110 interf inh: inactive

What do the screens show for `CCC(CO)Oc1cc(NCc2ccc(C)c(C)c2)c2ncn(C(C)C)c2c1` (centres undefined)?
Apaf-1 inh: inactive; SENP8 block-1: inactive; SENP8 block-2: inactive; SENP6 inh: inactive; UBC13 inh: inactive; SENP7 inh: inactive

What do the screens show for `COc1cccc(OCC(O)CN2CCN(CCN3C(=O)c4cccc5cccc(c45)C3=O)CC2)c1` (centres undefined)?
Apaf-1 inh: inactive; SENP8 block-1: inactive; SENP8 block-2: inactive; SENP6 inh: inactive; UBC13 inh: 61.2; SENP7 inh: inactive; Casp3 counter: inactive; UBC13 confirm: 62.9

What do the screens show for `Cc1ccc2c(c1)COc1c3ccc(C(=O)N[C@@H](CO)C(C)C)cc3nn1-2`?
Apaf-1 inh: inactive; SENP8 block-1: inactive; SENP8 block-2: inactive; SENP6 inh: inactive; UBC13 inh: inactive; SENP7 inh: inactive

What do the screens show for `CCCNC(=O)C1(C)CCN(C(=O)c2cccc(C(F)(F)F)c2)C1` (centres undefined)?
SENP8 block-2: inactive

Results for Cc1ccc(N(CC(=O)N2CCCCCC2)S(C)(=O)=O)c(C)c1 ?
SENP8 block-2: inactive

What do the screens show for `COc1ccc(N2C(=O)[C@H]3[C@@H](C2=O)C2c4ccccc4C=NN2[C@H]3C(=O)C(C)(C)C)cc1` (some centres undefined)?
Apaf-1 inh: inactive; SENP8 block-1: inactive; SENP8 block-2: inactive; SENP6 inh: inactive; UBC13 inh: inactive; SENP7 inh: inactive

Results for CCC(C)(C)c1ccc(OCCCC[n+]2ccc(C)cc2)c(C(C)(C)CC)c1 ?
Apaf-1 inh: 48.4; SENP8 block-1: inactive; SENP6 inh: inactive; UBC13 inh: 69.0; SENP7 inh: inactive; Casp3 counter: inactive; UBC13 confirm: 99.4; Apaf-1 inh conf: inactive; Rh110 interf inh: inactive

What do the screens show for `CCCCCc1cc(=O)oc2c(C(CCN3CCCC3)c3cc(OC)c(OC)c(OC)c3)c(OC)cc(OC)c12` (centres undefined)?
Apaf-1 inh: 49.7; SENP8 block-1: inactive; SENP8 block-2: inactive; SENP6 inh: inactive; UBC13 inh: 80.3; SENP7 inh: inactive; Casp3 counter: inactive; UBC13 confirm: 73.4; Apaf-1 inh conf: inactive; Rh110 interf inh: inactive

What do the screens show for `COc1cc2cccc(OC)c(=O)c2c(O)c1OC`?
Apaf-1 inh: inactive; SENP8 block-1: inactive; SENP8 block-2: inactive; SENP6 inh: inactive; UBC13 inh: inactive; SENP7 inh: inactive

Results for Oc1cccc(NC(=S)N=Nc2c(O)[nH]c3ccc(Br)cc23)c1 ?
Apaf-1 inh: inactive; SENP8 block-1: inactive; SENP8 block-2: inactive; SENP6 inh: inactive; UBC13 inh: 86.1; SENP7 inh: inactive; Casp3 counter: inactive; UBC13 confirm: inconclusive

How did CCCS(=O)(=O)c1ncc(Cl)c(C(=O)Nc2ccc(S(=O)(=O)Nc3ncccn3)cc2)n1 do in these assays?
Apaf-1 inh: inactive; SENP8 block-1: inactive; SENP8 block-2: inactive; SENP6 inh: inactive; UBC13 inh: 53.4; SENP7 inh: inactive; Casp3 counter: inactive; UBC13 confirm: 50.2

What do the screens show for `CCC[C@@H](CN1CCC[C@H]1CN1C(N)=NC[C@H]1CC(C)C)N1C[C@@H]([C@H](C)CC)N(CCc2ccc(Cl)c(Cl)c2)C1=N`?
Apaf-1 inh: 64; SENP8 block-1: inactive; SENP8 block-2: inactive; SENP6 inh: inactive; UBC13 inh: 82; SENP7 inh: inactive; Casp3 counter: inactive; UBC13 confirm: 80; Apaf-1 inh conf: inactive; Rh110 interf inh: inactive

What do the screens show for `CC(C)Cn1c(=O)c(C(=O)Nc2ccccc2S(N)(=O)=O)c(O)c2ccccc21`?
Apaf-1 inh: inactive; SENP8 block-1: inactive; SENP8 block-2: inactive; SENP6 inh: inactive; UBC13 inh: 68.7; SENP7 inh: inactive; Casp3 counter: inactive; UBC13 confirm: inactive

How did CC(C)C[C@H]1CNC(=O)C(=O)N1C[C@@H]1CCCN1C[C@H](Cc1ccccc1)N1C[C@H](CC(C)C)N(CCc2ccccc2)C(=O)C1=O do in these assays?
SENP8 block-2: inactive

How did C#CCOCCOCCOCCNc1nc(N2CCN(C(=O)[C@H]([C@@H](C)CC)n3cc(CCCCN)nn3)CC2)nc(N2CCN(C(=O)[C@H]([C@@H](C)CC)n3cc(CCCN=C(N)N)nn3)CC2)n1 do in these assays?
Apaf-1 inh: 46.0; SENP8 block-1: inactive; SENP8 block-2: inactive; SENP6 inh: inactive; UBC13 inh: 53.0; SENP7 inh: inactive; Casp3 counter: inactive; UBC13 confirm: 47.7; Apaf-1 inh conf: inactive; Rh110 interf inh: inactive

Results for Cc1ccc(CN2CCC(CNC(=O)C3CCCN(c4ncnc5c4nc4n5CCCCC4)C3)CC2)cc1 (centres undefined) ?
Apaf-1 inh: inactive; SENP8 block-1: inactive; SENP8 block-2: inactive; SENP6 inh: inactive; UBC13 inh: inactive; SENP7 inh: inactive

What do the screens show for `CN(Cc1ccccc1)c1oc(-c2ccco2)nc1C#N`?
Apaf-1 inh: 41; SENP8 block-1: inactive; SENP8 block-2: inactive; SENP6 inh: inactive; UBC13 inh: inactive; SENP7 inh: inactive; Apaf-1 inh conf: inactive; Rh110 interf inh: inactive

How did CCCCCCCNC(=O)C1(CC2CC(c3cccc(Br)c3)=NO2)CCNCC1 (centres undefined) do in these assays?
Apaf-1 inh: 46; SENP8 block-1: inactive; SENP8 block-2: inactive; SENP6 inh: inactive; UBC13 inh: 96; SENP7 inh: inactive; Casp3 counter: inactive; UBC13 confirm: 99; Apaf-1 inh conf: inactive; Rh110 interf inh: inactive

How did Cc1cc(C(=O)Nc2ccc3c(c2)OCO3)no1 do in these assays?
Apaf-1 inh: inactive; SENP8 block-1: inactive; SENP8 block-2: inactive; SENP6 inh: inactive; UBC13 inh: inactive; SENP7 inh: inactive

Results for CCCCCCCCNC(C)C(O)c1ccc(SC(C)C)cc1 (centres undefined) ?
Apaf-1 inh: 58; SENP8 block-1: inactive; SENP8 block-2: inactive; SENP6 inh: inactive; UBC13 inh: 71; SENP7 inh: inactive; Casp3 counter: inactive; UBC13 confirm: 75; Apaf-1 inh conf: inactive; Rh110 interf inh: inactive

How did C[C@H]1CN([C@@H](C)CO)C(=O)CCCn2cc(nn2)CO[C@@H]1CN(C)C(=O)CCC(F)(F)F do in these assays?
SENP8 block-2: inactive
